Laboratory results taken from ChEMBL document CHEMBL3853307, “Anti-inflammatory Effect of Methyl Gallate on Experimental Arthritis: Inhibition of Neutrophil Recruitment, Production of Inflammatory Mediators, and Activation of Macrophages” (J Nat Prod, 2016).
Calls of active or inactive are those of the source. The calls are words filed in the database; no cut-off is given here.

Columns and labels:
Mus musculus [1] = assay: Antiinflammatory activity in C57BL/6 mouse assessed as inhibition of zymosan-induced PGE2 production in cell-free supernatant of knee joint synovial washes at 7 mg/kg, po administered 1 hr prior to zymosan challenge measured at 6 to 24 hrs by immunosorbent assay; type: functional, organism-based
How it was run: (§1)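 Male C57BL/6 mice (18−22 g), fasted overnight, dosed orally (in filtered water, 200 μL) or i.p. 1 h before i.a. zymosan (500 μg in 25 μL saline) into left knee; contralateral knee got vehicle. Synovial cavity washed twice with 150 μL PBS/10 mM EDTA at 6 and 24 h; washes spun 400g 10 min, 4 °C. Cytokines measured by sandwich ELISA, LTB4/PGE2 by EIA (pg/mL); six mice/group, two experiments.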

Neutrophil = assay: Antiinflammatory activity in C57BL/6 mouse neutrophils assessed as inhibition of neutrophil adhesion to TNFalpha-primed mouse tEnd.1 cells at 0.1 uM preincubated for 1 hr with neutrophils followed by tEND.1 cells addition measured after 1 hr by Giemsa staining-based light microscopic method; type: functional, cell-based
How it was run: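 tEnd.1 endothelioma cells (10^4/well, 24 h) primed with mouse TNF-α (10 ng/mL) for 4 h. Bone marrow neutrophils preincubated 1 h with compound (0.1 μM) or fucoidan (25 μg/mL), then added at 50 per tEnd.1 cell for 1 h at 37 °C with shaking. After washing and Giemsa staining, adhesion index = fraction of tEnd.1 with bound neutrophils × neutrophils per tEnd.1 × 100.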

Mus musculus [2] = assay: Antiinflammatory activity in C57BL/6 mouse assessed as inhibition of zymosan-induced bleeding in synovial tissue at 7 mg/kg, po administered 1 hr prior to zymosan challenge measured at 6 to 24 hrs by hematoxylin and eosin staining-based optical microscopy; type: functional, organism-based
How it was run: (§2)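 Mice dosed orally or i.p. 1 h before i.a. zymosan (500 μg/cavity) or saline. Whole knees taken at 6 and 24 h from six mice, fixed in 10% formalin 48 h, decalcified in 10% EDTA/PBS 1−2 weeks, paraffin-embedded. 5 μm sections H&E-stained and examined by light microscopy. Parameter scores summed into an arthritis index; means ± SEM, two experiments.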

Mus musculus [3] = assay: Antiinflammatory activity in C57BL/6 mouse assessed as inhibition of zymosan-induced total leukocyte accumulation in articular cavity at 7 mg/kg, po administered 1 hr prior to zymosan challenge measured at 6 hrs; type: functional, organism-based
How it was run: (§3)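 Male C57BL/6 mice, fasted overnight, dosed orally (vehicle saline/water, 200 μL) or i.p. 1 h before zymosan (500 μg in 25 μL saline, i.a., left knee). Knee swelling measured as change in transverse diameter from basal by digital caliper (mm). Synovial washes (PBS/EDTA) counted on a particle counter; differentials from May-Grünwald-Giemsa cytospins, cells ×10^5/cavity. Sampled at 6 and/or 24 h; seven mice/group.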

Mus musculus [4] = assay: Antiinflammatory activity in C57BL/6 mouse assessed as inhibition of zymosan-induced neutrophils recruitment in synovial cavity at 0.7 to 70 mg/kg, po administered 1 hr prior to zymosan challenge measured after 6 to 24 hrs by Grunwald-Giemsa-stained cytospin smear; type: functional, organism-based; how it was run: as §3
J774.A1 = assay: Antiinflammatory activity in mouse J774A.1 cells assessed as inhibition of zymosan and IFNgamma-induced COX2 expression at 1 to 10 uM preincubated for 1 hr followed by zymosan and IFNgamma addition measured after 24 hrs by Western blot analysis; type: functional, cell-based
How it was run: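 J774A.1 cells in six-well plates pretreated 1 h (0.1−10 μM) before zymosan (10 μg per 10^5 cells) and/or IFN-γ (25 U/mL) for 24 h. Lysates (Tris/NaCl/MgCl2/0.5% NP40 with protease inhibitors); 30 μg protein run on 7.5% SDS-PAGE, transferred to PVDF, probed for COX-2, iNOS and α-tubulin.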

Mus musculus [5] = assay: Antiinflammatory activity in C57BL/6 mouse assessed as inhibition of zymosan-induced neutrophil migration in articular cavity at 7 mg/kg, po administered 1 hr prior to zymosan challenge measured at 6 hrs relative to control; type: functional; conditions: C57BL/6, po; how it was run: as §3
Mus musculus [6] = assay: Antiinflammatory activity in C57BL/6 mouse assessed as inhibition of zymosan-induced total leukocyte recruitment in synovial cavity at 0.7 to 70 mg/kg, po administered 1 hr prior to zymosan challenge measured after 6 to 24 hrs by particle counting method; type: functional, organism-based; how it was run: as §3
Mus musculus [7] = assay: Antiinflammatory activity in C57BL/6 mouse assessed as inhibition of zymosan-induced neutrophil migration in articular cavity at 7 mg/kg, po administered 1 hr prior to zymosan challenge measured at 24 hrs relative to control; type: functional; conditions: C57BL/6, po; how it was run: as §3
Mus musculus [8] = assay: Antiinflammatory activity in C57BL/6 mouse assessed as inhibition of zymosan-induced knee joint edema formation at 0.7 to 70 mg/kg, po administered 1 hr prior to zymosan challenge measured at 6 hrs; type: functional, organism-based; how it was run: as §3
Mus musculus [9] = assay: Antiinflammatory activity in zymosan-induced C57BL/6 mouse pleurisy model assessed as reduction in neutrophil influx in thoracic cavity at 10 to 50 mg/kg, po administered 1 hr prior to zymosan challenge measured after 4 hrs using Grunwald-Giemsa-stained cytospin smear by light microscopy; type: functional, organism-based
How it was run: (§4)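 Oral pretreatment 1 h before intrathoracic zymosan (100 μg/cavity in 100 μL saline). Cavities washed at 4 h with 1 mL PBS/10 mM EDTA. Total leukocytes counted on a particle counter, differentials from May-Grünwald-Giemsa cytospins (×10^6/cavity). Supernatant after 400g 10 min assayed for total protein by Bradford.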

Mus musculus [10] = assay: Antiinflammatory activity in C57BL/6 mouse assessed as inhibition of zymosan-induced CXCL1/KC production in cell-free supernatant of knee joint synovial washes at 7 mg/kg, po administered 1 hr prior to zymosan challenge measured at 6 to 24 hrs by sandwich ELISA method; type: functional, organism-based; how it was run: as §1
Mus musculus [11] = assay: Antiinflammatory activity in C57BL/6 mouse assessed as inhibition of zymosan-induced paw edema at 10 to 50 mg/kg, po administered 1 hr prior to zymosan challenge measured after 4 hrs by plethysmography; type: functional, organism-based
How it was run: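 C57BL/6 mice dosed orally (1−50 mg/kg) before intraplantar zymosan (100 μg/paw in 50 μL saline); contralateral paw got saline. Volume measured by plethysmography at 4 h, edema taken as right minus left paw (μL).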

Mus musculus [12] = assay: Antiinflammatory activity in C57BL/6 mouse assessed as inhibition of zymosan-induced knee joint edema formation at 7 mg/kg, po administered 1 hr prior to zymosan challenge measured at 24 hrs relative to control; type: functional; conditions: C57BL/6, Knee joint; how it was run: as §3
Mus musculus [13] = assay: Antiinflammatory activity in C57BL/6 mouse assessed as inhibition of zymosan-induced synovial hyperplasia at 7 mg/kg, po administered 1 hr prior to zymosan challenge measured at 6 to 24 hrs by hematoxylin and eosin staining-based optical microscopy; type: functional, organism-based; how it was run: as §2
Mus musculus [14] = assay: Antiinflammatory activity in zymosan-induced C57BL/6 mouse pleurisy model assessed as reduction in protein extravasation in thoracic cavity at 10 to 50 mg/kg, po administered 1 hr prior to zymosan challenge measured after 4 hrs; type: functional, organism-based; how it was run: as §4

In the case of `COC(=O)c1cc(O)c(O)c(O)c1` [GALLIC ACID METHYL ESTER], the inhibition (Mus musculus [1]) is reported as “Active”, the inhibition (Neutrophil) is reported as “Active” and the inhibition (Mus musculus [2]) is reported as “Active”. The inhibition (Mus musculus [3]) was “Active”, the inhibition (Mus musculus [4]) was “Active” and the inhibition (J774.A1) was “Active”. For the same compound, the inhibition in vivo at 7 mg/kg (Mus musculus [5]) was 64%, the inhibition (Mus musculus [6]) was “Active” and the inhibition in vivo at 7 mg/kg (Mus musculus [7]) was 74%. The inhibition (Mus musculus [8]) was “Active”, the Activity (Mus musculus [9]) was “Active” and the inhibition (Mus musculus [10]) was “Active”. The inhibition (Mus musculus [11]) was “Active”, the inhibition in vivo at 7 mg/kg (Mus musculus [12]) was 49% and the inhibition (Mus musculus [13]) was “Active”. For the same compound, the Activity (Mus musculus [14]) was “Active”.
